{"source": "ChEMBL document CHEMBL4130438", "about": "“6,7-Seco-ent-Kauranoids Derived from Oridonin as Potential Anticancer Agents” (J Nat Prod, 2017)", "key": {"Mus musculus": {"test_system": "Mus musculus", "assay": "Toxicity in ICR mouse xenografted with […] cells assessed as effect on body weight loss at 10 to 20 mg/kg, iv qd administered for 14 consecutive days", "format": "organism-based", "conditions": "in vivo", "outline": "(§1)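 Male ICR mice, five weeks old, implanted s.c. in the right flank with 1 × 10^6 H22 cells. After 7 days, randomised into groups of eight. Given i.v. once daily for 14 days, 10 or 20 mg/kg in 10% DMF/2% poloxamer/88% saline; negative controls received 0.9% saline i.v., positive control 20 mg/kg oridonin. Body weight and tumour volume (L × W²/2) recorded every 2 days. Tumours excised and weighed at sacrifice; inhibition (%) = (1 − treated/control mean tumour weight) × 100.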"}, "MCF7 [1]": {"test_system": "MCF7", "assay": "Cell cycle arrest in human MCF7 cells assessed as accumulation at G2/M phase at 0.50 uM after 48 hrs by propidium iodide staining based flow cytometry (reference value: 12.72%)", "format": "functional"}, "MCF7 [2]": {"test_system": "MCF7", "assay": "Induction of apoptosis in human MCF7 cells assessed as viable cells at 0.25 uM after 24 hrs by Annexin-V FITC/propidium iodide staining based flow cytometry (reference value: 97.5%)", "format": "functional", "conditions": "MCF7, 24 h, read-out: Activity"}, "MCF7 [3]": {"test_system": "MCF7", "assay": "Induction of apoptosis in human MCF7 cells assessed as necrotic cells at 0.25 uM after 24 hrs by Annexin-V FITC/propidium iodide staining based flow cytometry (reference value: 0.610%)", "format": "functional"}, "H22 [4]": {"test_system": "H22", "assay": "Antitumor activity against […] cells xenografted in ICR mouse assessed as inhibition of tumor volume at 20 mg/kg, iv qd administered for 14 consecutive days measured every 2 days relative to control", "format": "functional", "conditions": "14 days", "outline": "as §1"}, "MCF7 [5]": {"test_system": "MCF7", "assay": "Induction of apoptosis in human MCF7 cells assessed as viable cells at 2 uM after 24 hrs by Annexin-V FITC/propidium iodide staining based flow cytometry (reference value: 97.5%)", "format": "functional", "conditions": "MCF7, 24 h, read-out: Activity"}, "MCF7 [6]": {"test_system": "MCF7", "assay": "Induction of apoptosis in human MCF7 cells assessed as increase in ERK phosphorylation after 48 hrs by Western blot analysis", "format": "functional, cell-based"}, "MCF7 [7]": {"test_system": "MCF7", "assay": "Cell cycle arrest in human MCF7 cells assessed as accumulation at G1 phase at 2 uM after 48 hrs by propidium iodide staining based flow cytometry (reference value: 70.27%)", "format": "functional"}, "MCF7 [8]": {"test_system": "MCF7", "assay": "Induction of apoptosis in human MCF7 cells assessed as necrotic cells at 0.50 uM after 24 hrs by Annexin-V FITC/propidium iodide staining based flow cytometry (reference value: 0.610%)", "format": "functional"}, "MCF7 [9]": {"test_system": "MCF7", "assay": "Induction of apoptosis in human MCF7 cells assessed as early apoptotic cells at 0.25 uM after 24 hrs by Annexin-V FITC/propidium iodide staining based flow cytometry (reference value: 1.60%)", "format": "functional"}, "MCF7 [10]": {"test_system": "MCF7", "assay": "Antiproliferative activity against human MCF7 cells after 72 hrs by MTT assay", "format": "functional, cell-based", "conditions": "MCF7, 72 h", "outline": "(§2)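 Cells pre-incubated 24 h at 37 °C, 5% CO2 in 96-well plates, then exposed to a range of compound concentrations (DMSO ≤0.25%) for 72 h. Viable cells read by MTT colour at 570 nm. Performed in quadruplicate, repeated three times. IC50 reported as means ± SD, n = 3.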"}, "MCF7 [11]": {"test_system": "MCF7", "assay": "Inhibition of colony formation in human MCF7 cells up to 600 nM incubated for 24 hrs followed by removal of media measured after 10 days by crystal violet staining based microscopy", "format": "functional, cell-based", "outline": "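300 MCF-7 cells per well plated and incubated overnight, then exposed for 24 h to graded concentrations in DMSO (DMSO-only control). Medium removed and cells grown 10 days. Fixed in methanol 15 min, stained with 0.1% crystal violet 15 min; colonies of >50 cells counted. At least three independent experiments.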"}, "MCF7 [12]": {"test_system": "MCF7", "assay": "Cell cycle arrest in human MCF7 cells assessed as accumulation at G2/M phase at 2 uM after 48 hrs by propidium iodide staining based flow cytometry (reference value: 12.72%)", "format": "functional"}, "MCF7 [13]": {"test_system": "MCF7", "assay": "Induction of apoptosis in human MCF7 cells assessed as early apoptotic cells at 2 uM after 24 hrs by Annexin-V FITC/propidium iodide staining based flow cytometry (reference value: 1.60%)", "format": "functional"}, "MCF7 [14]": {"test_system": "MCF7", "assay": "Induction of apoptosis in human MCF7 cells assessed as early apoptotic cells at 0.50 uM after 24 hrs by Annexin-V FITC/propidium iodide staining based flow cytometry (reference value: 1.60%)", "format": "functional"}, "MCF7 [15]": {"test_system": "MCF7", "assay": "Induction of apoptosis in human MCF7 cells assessed as late apoptotic cells at 2 uM after 24 hrs by Annexin-V FITC/propidium iodide staining based flow cytometry (reference value: 0.290%)", "format": "functional"}, "H22 [16]": {"test_system": "H22", "assay": "Antitumor activity against […] cells xenografted in ICR mouse assessed as decrease in tumor weight at 10 to 20 mg/kg, iv qd administered for 14 consecutive days measured every 2 days", "format": "functional, organism-based", "outline": "as §1"}, "MCF7 [17]": {"test_system": "MCF7", "assay": "Induction of apoptosis in human MCF7 cells assessed as decrease in mitochondrial membrane potential measured after 36 hrs by JC-1 staining based fluorescence microscopy", "format": "functional, cell-based", "outline": "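MCF-7 cells treated 36 h across a range of concentrations, then loaded with 10 μg/mL JC-1 for 30 min at 37 °C and washed in PBS. Monomer fluorescence read at ex 490/em 535 nm and aggregate fluorescence at ex 525/em 600 nm, by plate reader or fluorescence microscopy. Run in triplicate.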"}, "MCF7 [18]": {"test_system": "MCF7", "assay": "Cell cycle arrest in human MCF7 cells assessed as accumulation at G1 phase at 1 uM after 48 hrs by propidium iodide staining based flow cytometry (reference value: 70.27%)", "format": "functional"}, "MCF7 [19]": {"test_system": "MCF7", "assay": "Induction of apoptosis in human MCF7 cells assessed as necrotic cells at 1 uM after 24 hrs by Annexin-V FITC/propidium iodide staining based flow cytometry (reference value: 0.610%)", "format": "functional"}, "MCF7 [20]": {"test_system": "MCF7", "assay": "Induction of apoptosis in human MCF7 cells assessed as late apoptotic cells at 0.25 uM after 24 hrs by Annexin-V FITC/propidium iodide staining based flow cytometry (reference value: 0.290%)", "format": "functional"}, "MGC-803": {"test_system": "MGC-803", "assay": "Antiproliferative activity against human MGC803 cells after 72 hrs by MTT assay", "format": "functional, cell-based", "conditions": "MGC-803, 72 h", "outline": "as §2"}, "MCF7 [21]": {"test_system": "MCF7", "assay": "Cell cycle arrest in human MCF7 cells assessed as accumulation at G2/M phase at 1 uM after 48 hrs by propidium iodide staining based flow cytometry (reference value: 12.72%)", "format": "functional"}, "MCF7 [22]": {"test_system": "MCF7", "assay": "Induction of apoptosis in human MCF7 cells after 24 hrs by Annexin-V FITC/propidium iodide staining based flow cytometry", "format": "functional, cell-based"}, "MCF7 [23]": {"test_system": "MCF7", "assay": "Cell cycle arrest in human MCF7 cells assessed as accumulation at G1 phase at 0.25 uM after 48 hrs by propidium iodide staining based flow cytometry (reference value: 70.27%)", "format": "functional"}, "MCF7 [24]": {"test_system": "MCF7", "assay": "Induction of apoptosis in human MCF7 cells assessed as late apoptotic cells at 1 uM after 24 hrs by Annexin-V FITC/propidium iodide staining based flow cytometry (reference value: 0.290%)", "format": "functional"}, "MCF7 [25]": {"test_system": "MCF7", "assay": "Induction of apoptosis in human MCF7 cells assessed as increase in Bax expression level after 48 hrs by Western blot analysis", "format": "functional, cell-based"}, "MCF7 [26]": {"test_system": "MCF7", "assay": "Cell cycle arrest in human MCF7 cells assessed as accumulation at S phase at 1 uM after 48 hrs by propidium iodide staining based flow cytometry (reference value: 17.01%)", "format": "functional"}, "MCF7 [27]": {"test_system": "MCF7", "assay": "Cell cycle arrest in human MCF7 cells assessed as accumulation at S phase at 0.50 uM after 48 hrs by propidium iodide staining based flow cytometry (reference value: 17.01%)", "format": "functional"}}, "note": "Calls of active or inactive are those of the source. The rule behind the calls is not given here."}
{"compound": "C=C1C(=O)[C@@]23C(=O)OC[C@]4(C=CCC(C)(C)[C@H]4C=O)[C@@H]2CC[C@@H]1[C@H]3OC(=O)c1ccc(F)cc1", "values": [{"measurement": "Activity", "setting": "Mus musculus", "value": "Non-Toxic"}, {"measurement": "Activity", "setting": "MCF7 [1]", "value": 19.47, "unit": "%"}, {"measurement": "viability at 0.25 µM", "setting": "MCF7 [2]", "value": 87.2, "unit": "%"}, {"measurement": "Activity", "setting": "MCF7 [3]", "value": 0.649, "unit": "%"}, {"measurement": "inhibition in vivo at 20 mg/kg", "setting": "H22 [4]", "value": 52.5, "unit": "%"}, {"measurement": "viability at 2 µM", "setting": "MCF7 [5]", "value": 58.6, "unit": "%"}, {"measurement": "Activity", "setting": "MCF7 [6]", "value": "Dose-dependent effect"}, {"measurement": "Activity", "setting": "MCF7 [7]", "value": 57.49, "unit": "%"}, {"measurement": "Activity", "setting": "MCF7 [8]", "value": 0.901, "unit": "%"}, {"measurement": "Activity", "setting": "MCF7 [9]", "value": 6.67, "unit": "%"}, {"measurement": "IC50", "setting": "MCF7 [10]", "value": 0.68, "unit": "µM"}, {"measurement": "inhibition", "setting": "MCF7 [11]", "value": "Active"}, {"measurement": "Activity", "setting": "MCF7 [12]", "value": 24.8, "unit": "%"}, {"measurement": "Activity", "setting": "MCF7 [13]", "value": 14, "unit": "%"}, {"measurement": "Activity", "setting": "MCF7 [14]", "value": 9.75, "unit": "%"}, {"measurement": "Activity", "setting": "MCF7 [15]", "value": 24.7, "unit": "%"}, {"measurement": "Activity", "setting": "H22 [16]", "value": "Active"}, {"measurement": "Activity", "setting": "MCF7 [17]", "value": "Dose-dependent effect"}, {"measurement": "Activity", "setting": "MCF7 [18]", "value": 63.35, "unit": "%"}, {"measurement": "Activity", "setting": "MCF7 [19]", "value": 1.93, "unit": "%"}, {"measurement": "Activity", "setting": "MCF7 [20]", "value": 5.51, "unit": "%"}, {"measurement": "IC50", "setting": "MGC-803", "value": 2.2, "unit": "µM"}, {"measurement": "Activity", "setting": "MCF7 [21]", "value": 21.23, "unit": "%"}, {"measurement": "Activity", "setting": "MCF7 [22]", "value": "Dose-dependent effect"}, {"measurement": "Activity", "setting": "MCF7 [23]", "value": 67.64, "unit": "%"}, {"measurement": "Activity", "setting": "MCF7 [24]", "value": 15.9, "unit": "%"}, {"measurement": "Activity", "setting": "MCF7 [25]", "value": "Dose-dependent effect"}, {"measurement": "Activity", "setting": "MCF7 [26]", "value": 15.43, "unit": "%"}, {"measurement": "Activity", "setting": "MCF7 [27]", "value": 15.71, "unit": "%"}]}
